From ChEMBL document CHEMBL5653622 (Oncotarget, 2016)
Activity calls are given as the source filed them. The rule behind the calls is not given here.

Assays:
[1] = target: Ephrin type-B receptor 3 (Homo sapiens) (UniProt P54753); experiment: Inhibition of human EPH-B3 assessed as remaining activity at 10 uM in presence of ATP by radiometric kinase assay relative to control
[2] = target: Protein-tyrosine kinase 6 (Homo sapiens) (UniProt Q13882); experiment: Inhibition of human BRK assessed as remaining activity at 10 uM in presence of ATP by radiometric kinase assay relative to control
[3] = target: Homeodomain-interacting protein kinase 2 (Homo sapiens) (UniProt Q9H2X6); experiment: Inhibition of human HIPK2 assessed as remaining activity at 10 uM in presence of ATP by radiometric kinase assay relative to control
[4] = target: Tau-tubulin kinase 1 (Homo sapiens) (UniProt Q5TCY1); experiment: Inhibition of human TTBK1 assessed as remaining activity at 10 uM in presence of ATP by radiometric kinase assay relative to control
[5] = target: Serine/threonine-protein kinase Nek2 (Homo sapiens) (UniProt P51955); experiment: Inhibition of human NEK2a assessed as remaining activity at 10 uM in presence of ATP by radiometric kinase assay relative to control
[6] = target: Myosin light chain kinase, smooth muscle (Homo sapiens) (UniProt Q15746); experiment: Inhibition of human SmMLCK assessed as remaining activity at 10 uM in presence of ATP by radiometric kinase assay relative to control
[7] = target: T1, Ribosomal protein S6 kinase alpha-3 (Homo sapiens, UniProt P51812); experiment: Inhibition of human RSK2 by FRET based Z-LYTE kinase assay
[8] = target: Tyrosine-protein kinase ABL1 (Homo sapiens) (UniProt P00519); experiment: Inhibition of human ABL assessed as remaining activity at 10 uM in presence of ATP by radiometric kinase assay relative to control
[9] = target: Mitogen-activated protein kinase 1 (Homo sapiens) (UniProt P28482); experiment: Inhibition of human ERK2 assessed as remaining activity at 10 uM in presence of ATP by radiometric kinase assay relative to control
HT-29 = experiment: Induction of cell cycle arrest in human HT-29 cells assessed as accumulation of cells at G0/G1 phase at 0.5 uM incubated for 24 hrs by BrdU and PI staining based flow cytometry analysis; assay type: functional
How it was run: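 HT29 cells exposed for 24h, stained with bromodeoxyuridine and propidium iodide, and cell-cycle distribution measured by flow cytometry.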

[10] = Cmax in BALB/C mouse spleen at 10 mg/kg, iv by LC/MS-MS analysis; assay type: ADME, organism-based
How it was run: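 Female BALB/c mice received a single 10mg/kg bolus i.v. or p.o. Plasma (and spleen homogenate) extracted with methanol containing internal standards. Concentrations were measured by LC/MS-MS and PK parameters calculated with modelling software.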

Mus musculus [11] = experiment: In vivo inhibition of CHK1 in CRTac:Ncr-Fox1 athymic mouse xenografted with human Calu-6 cells assessed as inhibition of CHK1 phosphorylation on S296 at 150 mg/kg, po in presence of gemcitabine and carboplatin by ELISA analysis; assay type: functional, organism-based
[12] = target: Serine/threonine-protein kinase N2 (Homo sapiens) (UniProt Q16513); experiment: Inhibition of human PRK2 assessed as remaining activity at 10 uM in presence of ATP by radiometric kinase assay relative to control
[13] = target: Homeodomain-interacting protein kinase 1 (Homo sapiens) (UniProt Q86Z02); experiment: Inhibition of human HIPK1 assessed as remaining activity at 10 uM in presence of ATP by radiometric kinase assay relative to control
[14] = target: AMP-activated protein kinase (AMPK) alpha-1/beta-1/gamma-1 (Homo sapiens, UniProt P54619+Q13131+Q9Y478); experiment: Inhibition of AMPK alpha1/beta1/gamma1 (unknown origin) by FRET based Z-LYTE kinase assay; assay type: protein-complex assay
[15] = target: Serine/threonine-protein kinase 33 (Homo sapiens) (UniProt Q9BYT3); experiment: Inhibition of human STK33 assessed as remaining activity at 10 uM in presence of ATP by radiometric kinase assay relative to control
[16] = target: Serine/threonine-protein kinase pim-3 (Homo sapiens) (UniProt Q86V86); experiment: Inhibition of human PIM3 assessed as remaining activity at 10 uM in presence of ATP by radiometric kinase assay relative to control
[17] = target: T1, Ribosomal protein S6 kinase alpha-3; experiment: Inhibition of human RSK2 at 10 uM in presence of ATP by radiometric kinase assay relative to control
[18] = target: Aurora kinase A (Homo sapiens) (UniProt O14965); experiment: Inhibition of human AuroraA assessed as remaining activity at 10 uM in presence of ATP by radiometric kinase assay relative to control
[19] = target: RAC-beta serine/threonine-protein kinase (Homo sapiens) (UniProt P31751); experiment: Inhibition of human PKBb assessed as remaining activity at 10 uM in presence of ATP by radiometric kinase assay relative to control
[20] = target: Dual specificity tyrosine-phosphorylation-regulated kinase 3 (Homo sapiens) (UniProt O43781); experiment: Inhibition of human DYRK3 assessed as remaining activity at 10 uM in presence of ATP by radiometric kinase assay relative to control
[21] = Toxicity in Emu-Myc driven transgenic mouse transplant model of B-cell lymphoma assessed as reduction in weight of thymus at 150 mg/kg, po administered for 9 days; assay type: organism-based; conditions: in vivo, 216 h, time 9 day
[22] = target: Ephrin type-A receptor 4 (Homo sapiens) (UniProt P54764); experiment: Inhibition of human EPH-A4 assessed as remaining activity at 10 uM in presence of ATP by radiometric kinase assay relative to control
[23] = Toxicity in Emu-Myc driven transgenic mouse transplant model of B-cell lymphoma assessed as reduction in weight of the brachial/axillary lymph nodes at 150 mg/kg, po administered for 9 days; assay type: organism-based; conditions: in vivo, 216 h, time 9 day
[24] = target: NUAK family SNF1-like kinase 1 (Homo sapiens) (UniProt O60285); experiment: Inhibition of human NUAK1 at 10 uM in presence of ATP by radiometric kinase assay relative to control
[25] = target: Dual specificity testis-specific protein kinase 1 (Homo sapiens) (UniProt Q15569); experiment: Inhibition of human TESK1 assessed as remaining activity at 10 uM in presence of ATP by radiometric kinase assay relative to control
[26] = target: MAP kinase-interacting serine/threonine-protein kinase 1 (Homo sapiens) (UniProt Q9BUB5); experiment: Inhibition of human MNK1 assessed as remaining activity at 10 uM in presence of ATP by radiometric kinase assay relative to control
[27] = target: Testis-specific serine/threonine-protein kinase 1 (Homo sapiens) (UniProt Q9BXA7); experiment: Inhibition of human TSSK1 assessed as remaining activity at 10 uM in presence of ATP by radiometric kinase assay relative to control
Mus musculus [28] = experiment: In vivo inhibition of CHK1 in CRTac:Ncr-Fox1 athymic mouse xenografted with human Calu-6 cells assessed as enhanced phosphorylation CHK1 at […] on 150 mg/kg, po in presence of gemcitabine and carboplatin by Western blotting analysis; assay type: functional, organism-based
How it was run: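 Female CRTac:Ncr-Fox1(nu) athymic mice carried s.c. Calu6 xenografts. Tumors were taken 6h after the last inhibitor dose, lysed in CHAPS buffer, and immunoblotted with GAPDH as loading control.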

T1 sequence (P51812 whole entry): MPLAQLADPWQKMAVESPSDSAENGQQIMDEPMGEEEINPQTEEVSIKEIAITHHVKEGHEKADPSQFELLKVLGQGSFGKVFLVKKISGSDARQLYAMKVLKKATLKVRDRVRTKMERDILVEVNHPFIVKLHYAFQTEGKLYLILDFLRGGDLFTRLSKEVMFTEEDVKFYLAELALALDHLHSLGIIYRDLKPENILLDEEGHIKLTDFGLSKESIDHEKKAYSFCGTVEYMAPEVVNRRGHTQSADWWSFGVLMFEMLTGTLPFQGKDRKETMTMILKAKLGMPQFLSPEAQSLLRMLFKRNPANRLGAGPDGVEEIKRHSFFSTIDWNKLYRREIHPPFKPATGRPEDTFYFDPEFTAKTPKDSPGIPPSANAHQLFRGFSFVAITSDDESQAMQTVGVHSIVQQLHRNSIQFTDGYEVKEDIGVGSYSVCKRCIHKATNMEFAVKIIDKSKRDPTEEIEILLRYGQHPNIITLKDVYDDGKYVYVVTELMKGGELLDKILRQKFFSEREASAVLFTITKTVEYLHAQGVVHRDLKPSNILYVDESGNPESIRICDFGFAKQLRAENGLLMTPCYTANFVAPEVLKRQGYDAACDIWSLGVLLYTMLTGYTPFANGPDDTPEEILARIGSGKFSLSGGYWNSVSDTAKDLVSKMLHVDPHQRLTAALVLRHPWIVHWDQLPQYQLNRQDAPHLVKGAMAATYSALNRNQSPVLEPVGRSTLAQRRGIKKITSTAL
Sequence of Ephrin type-B receptor 3 (Homo sapiens) (P54753 whole entry): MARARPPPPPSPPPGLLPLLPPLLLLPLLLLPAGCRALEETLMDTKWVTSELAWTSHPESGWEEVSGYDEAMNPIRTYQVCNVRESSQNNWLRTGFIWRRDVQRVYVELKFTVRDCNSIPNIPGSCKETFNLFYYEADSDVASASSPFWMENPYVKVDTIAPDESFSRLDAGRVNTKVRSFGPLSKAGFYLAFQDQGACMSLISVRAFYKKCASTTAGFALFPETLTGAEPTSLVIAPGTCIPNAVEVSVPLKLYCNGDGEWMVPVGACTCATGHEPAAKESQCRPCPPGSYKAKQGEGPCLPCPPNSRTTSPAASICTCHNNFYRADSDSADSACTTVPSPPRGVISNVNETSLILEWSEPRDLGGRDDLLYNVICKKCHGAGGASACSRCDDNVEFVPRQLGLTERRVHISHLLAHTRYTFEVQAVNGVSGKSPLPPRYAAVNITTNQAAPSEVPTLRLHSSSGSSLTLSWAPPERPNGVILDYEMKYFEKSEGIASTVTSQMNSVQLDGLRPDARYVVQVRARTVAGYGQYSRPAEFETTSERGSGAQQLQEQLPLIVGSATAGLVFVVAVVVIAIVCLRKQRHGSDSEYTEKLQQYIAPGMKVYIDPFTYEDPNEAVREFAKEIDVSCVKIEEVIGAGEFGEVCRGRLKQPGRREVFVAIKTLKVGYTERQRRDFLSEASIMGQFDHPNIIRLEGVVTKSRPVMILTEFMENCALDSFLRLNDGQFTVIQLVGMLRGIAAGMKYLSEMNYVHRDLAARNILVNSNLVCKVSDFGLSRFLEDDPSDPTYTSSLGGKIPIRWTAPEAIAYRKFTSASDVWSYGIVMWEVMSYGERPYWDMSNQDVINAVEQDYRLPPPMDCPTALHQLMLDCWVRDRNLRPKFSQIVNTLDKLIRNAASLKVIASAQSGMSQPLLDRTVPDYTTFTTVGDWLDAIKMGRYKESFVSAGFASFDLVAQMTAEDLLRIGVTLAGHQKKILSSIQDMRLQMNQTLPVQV
Sequence of Protein-tyrosine kinase 6 (Homo sapiens) (Q13882 whole entry, looked up): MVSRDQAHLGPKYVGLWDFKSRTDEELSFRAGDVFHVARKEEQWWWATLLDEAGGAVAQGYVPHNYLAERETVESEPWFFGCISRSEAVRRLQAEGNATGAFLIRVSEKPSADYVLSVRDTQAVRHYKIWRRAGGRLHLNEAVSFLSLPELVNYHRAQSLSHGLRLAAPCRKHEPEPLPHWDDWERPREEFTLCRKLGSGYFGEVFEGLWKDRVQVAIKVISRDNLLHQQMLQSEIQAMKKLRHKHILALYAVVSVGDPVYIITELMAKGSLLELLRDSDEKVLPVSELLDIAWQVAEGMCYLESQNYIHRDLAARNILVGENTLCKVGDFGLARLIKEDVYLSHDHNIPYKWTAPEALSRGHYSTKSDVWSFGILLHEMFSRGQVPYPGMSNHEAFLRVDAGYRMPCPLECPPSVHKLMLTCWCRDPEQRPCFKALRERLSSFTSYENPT
Sequence of MAP kinase-interacting serine/threonine-protein kinase 1 (Homo sapiens) (Q9BUB5 whole entry, looked up): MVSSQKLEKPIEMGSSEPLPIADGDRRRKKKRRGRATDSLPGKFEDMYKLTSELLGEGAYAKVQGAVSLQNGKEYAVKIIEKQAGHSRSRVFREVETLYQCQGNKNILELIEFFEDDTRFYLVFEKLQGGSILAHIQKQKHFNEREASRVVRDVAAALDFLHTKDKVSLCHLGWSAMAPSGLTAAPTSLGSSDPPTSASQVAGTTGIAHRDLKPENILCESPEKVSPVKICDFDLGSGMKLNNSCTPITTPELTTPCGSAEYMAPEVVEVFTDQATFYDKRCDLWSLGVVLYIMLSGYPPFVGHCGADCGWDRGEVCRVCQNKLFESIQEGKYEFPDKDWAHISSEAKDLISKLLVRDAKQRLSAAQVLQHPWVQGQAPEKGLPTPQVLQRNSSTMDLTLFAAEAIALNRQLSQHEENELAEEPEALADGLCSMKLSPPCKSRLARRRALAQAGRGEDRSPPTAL
Sequence of Tau-tubulin kinase 1 (Homo sapiens) (Q5TCY1 whole entry): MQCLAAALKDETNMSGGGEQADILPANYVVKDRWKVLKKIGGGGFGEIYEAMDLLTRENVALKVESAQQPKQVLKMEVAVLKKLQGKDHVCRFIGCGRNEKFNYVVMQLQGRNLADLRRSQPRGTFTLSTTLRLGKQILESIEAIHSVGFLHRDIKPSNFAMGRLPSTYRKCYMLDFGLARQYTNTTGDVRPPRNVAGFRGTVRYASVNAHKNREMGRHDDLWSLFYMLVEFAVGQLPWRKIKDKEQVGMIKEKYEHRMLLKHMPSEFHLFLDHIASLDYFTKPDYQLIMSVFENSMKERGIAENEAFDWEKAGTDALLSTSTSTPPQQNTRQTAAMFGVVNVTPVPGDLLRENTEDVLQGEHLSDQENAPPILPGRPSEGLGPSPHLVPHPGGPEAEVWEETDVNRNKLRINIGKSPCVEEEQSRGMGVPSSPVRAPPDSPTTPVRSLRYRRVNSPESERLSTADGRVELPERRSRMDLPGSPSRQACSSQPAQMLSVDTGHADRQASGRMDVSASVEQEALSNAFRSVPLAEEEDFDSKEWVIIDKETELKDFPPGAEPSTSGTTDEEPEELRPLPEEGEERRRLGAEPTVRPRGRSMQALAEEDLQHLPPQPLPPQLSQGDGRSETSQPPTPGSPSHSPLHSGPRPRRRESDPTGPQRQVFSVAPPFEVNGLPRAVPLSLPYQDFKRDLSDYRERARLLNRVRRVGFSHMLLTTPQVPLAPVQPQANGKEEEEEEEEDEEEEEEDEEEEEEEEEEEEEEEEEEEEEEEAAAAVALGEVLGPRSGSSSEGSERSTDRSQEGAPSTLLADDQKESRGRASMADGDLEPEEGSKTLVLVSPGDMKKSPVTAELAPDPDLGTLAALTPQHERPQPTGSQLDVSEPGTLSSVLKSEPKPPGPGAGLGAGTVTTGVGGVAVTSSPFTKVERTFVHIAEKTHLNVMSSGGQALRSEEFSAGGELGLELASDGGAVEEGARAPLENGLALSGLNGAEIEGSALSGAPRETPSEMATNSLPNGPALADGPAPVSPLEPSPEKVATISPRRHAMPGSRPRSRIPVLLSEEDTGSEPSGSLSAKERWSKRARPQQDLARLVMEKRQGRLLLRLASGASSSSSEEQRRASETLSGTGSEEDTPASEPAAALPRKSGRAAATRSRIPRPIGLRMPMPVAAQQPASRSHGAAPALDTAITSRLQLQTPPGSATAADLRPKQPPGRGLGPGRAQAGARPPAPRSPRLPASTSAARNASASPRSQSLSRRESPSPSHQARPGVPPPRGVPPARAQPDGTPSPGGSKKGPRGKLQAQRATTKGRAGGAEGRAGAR
Sequence of Mitogen-activated protein kinase 1 (Homo sapiens) (P28482 whole entry): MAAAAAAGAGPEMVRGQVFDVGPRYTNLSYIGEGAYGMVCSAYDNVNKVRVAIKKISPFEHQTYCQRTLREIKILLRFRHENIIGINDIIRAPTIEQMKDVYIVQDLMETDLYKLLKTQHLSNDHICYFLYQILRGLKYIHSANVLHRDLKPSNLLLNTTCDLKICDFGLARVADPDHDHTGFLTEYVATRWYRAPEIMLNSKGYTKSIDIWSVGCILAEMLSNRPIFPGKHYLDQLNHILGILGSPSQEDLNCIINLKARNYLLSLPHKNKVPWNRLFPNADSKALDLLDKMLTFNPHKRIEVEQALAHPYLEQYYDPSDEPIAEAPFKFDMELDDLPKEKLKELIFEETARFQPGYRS
Sequence of Aurora kinase A (Homo sapiens) (O14965 whole entry): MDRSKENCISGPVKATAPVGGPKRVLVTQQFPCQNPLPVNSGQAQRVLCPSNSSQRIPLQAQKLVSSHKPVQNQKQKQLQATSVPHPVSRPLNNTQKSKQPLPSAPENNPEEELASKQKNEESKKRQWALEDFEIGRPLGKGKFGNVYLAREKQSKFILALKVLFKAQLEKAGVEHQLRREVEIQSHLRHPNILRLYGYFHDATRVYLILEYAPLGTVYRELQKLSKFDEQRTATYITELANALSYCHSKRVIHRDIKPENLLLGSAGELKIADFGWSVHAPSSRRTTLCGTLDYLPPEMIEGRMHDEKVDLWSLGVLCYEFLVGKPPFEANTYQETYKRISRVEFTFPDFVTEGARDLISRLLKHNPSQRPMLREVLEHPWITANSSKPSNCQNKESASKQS

In the case of `N#Cc1cnc(Nc2cc(NC[C@H]3CNCCO3)c(C(F)(F)F)cn2)cn1` [SRA-737], the Activity [1] is reported as 93%, the Activity [2] is reported as 108% and the Activity [3] is reported as 92%. It also gave an Activity [4] of 82%, an Activity [5] of 96% and an Activity [6] of 84%. For the same molecule, the IC50 [7] was 361 nM, the Activity [8] was 93% and the Activity [9] was 98%. For the same molecule, the Activity (HT-29) was “Active”, the Cmax [10] was 44.7 µM and the inhibition (Mus musculus [11]) was “Active”. For the same molecule, the Activity [12] was 67%, the Activity [13] was 77% and the IC50 [14] was 2970 nM. It also gave an Activity [15] of 39%, an Activity [16] of 36% and an inhibition [17] of 81%. The Activity [18] was 75%, the Activity [19] was 100% and the Activity [20] was 24%. The Activity [21] was “Toxic”, the Activity [22] was 71% and the Activity [23] was “Toxic”. The inhibition [24] was 94%, the Activity [25] was 101% and the Activity [26] was 62%. For the same molecule, the Activity [27] was 53% and the Activity (Mus musculus [28]) was “Active”.
